Tests used:
HT-29 [1] = assay: Growth inhibition of HT29 cells assessed as relative survival at 50 uM after 2 hrs relative to control; type: functional, Homo sapiens
Procedure, shortened: (§1)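 HT-29 colon carcinoma cells were exposed to drug for 2 h at 41°C, with DMSO as vehicle. Drug was then washed off and cells grown 14 days in fresh medium. Colonies of more than 50 cells were stained with crystal violet and counted. Survival was corrected for plating efficiency (vehicle, 2 h, 37°C) and for 2 h drug exposure at 37°C; vehicle at 41°C was set to 1.0. Student's t test.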

HT-29 [2] = assay: Growth inhibition of HT29 cells at 50 uM after 2 hrs; type: functional; conditions: Homo sapiens, HT-29, 2 h; procedure, shortened: as §1
HT-29 [3] = assay: Growth inhibition of HT29 cells assessed as relative survival at 150 uM after 2 hrs relative to control; type: functional, Homo sapiens; procedure, shortened: as §1
HT-29 [4] = assay: Cell survival of human HT29 cells at 150 uM after 2 hrs; type: functional; conditions: HT-29, 2 h, read-out: Survival

Compound `OC1/C(=C/c2cn(Cc3ccccc3)c3ccccc23)N2CCC1CC2` (racemic) has a Survival (HT-29 [1]) of 1, an inhibition at 50 µM (HT-29 [2]) of 93% and a Survival (HT-29 [3]) of 0.06.

Compound `OC1/C(=C/c2cn(Cc3ccccc3Br)c3ccc(Br)cc23)N2CCC1CC2` (configuration not stated) has a Survival (HT-29 [3]) of 0.58 and a viability at 150 µM (HT-29 [4]) of over 70%.

`Cc1ccc2c(c1)c(/C=C1/C(O)C3CCN1CC3)cn2Cc1ccccc1` (configuration not stated) was tested, and the Survival (HT-29 [3]) was 1 and the viability at 150 µM (HT-29 [4]) was over 70%.

`Cc1ccc(Cn2cc(/C=C3/C(=O)C4CCN3CC4)c3cc(Br)ccc32)cc1` showed a Survival (HT-29 [3]) of 1 and a viability at 150 µM (HT-29 [4]) of over 70%.

Work on `COc1ccc2c(c1)c(/C=C1/C(O)C3CCN1CC3)cn2Cc1ccccc1` (configuration not stated) yielded a Survival (HT-29 [1]) of 0.76 and a viability at 150 µM (HT-29 [4]) of under 70%.

In the case of `O=C1/C(=C/c2cn(Cc3ccc(Cl)cc3)c3ccccc23)N2CCC1CC2`, the Survival (HT-29 [3]) is reported as 0.56 and the viability at 150 µM (HT-29 [4]) is reported as over 70%.

For `O=C1/C(=C/c2cn(Cc3ccccc3)c3ccc(Br)cc23)N2CCC1CC2`, the Survival (HT-29 [3]) was 1 and the viability at 150 µM (HT-29 [4]) was over 70%.

`Cc1ccc(Cn2cc(/C=C3/C(O)C4CCN3CC4)c3cc(Br)ccc32)cc1` (configuration not stated) gave a Survival (HT-29 [3]) of 0.78 and a viability at 150 µM (HT-29 [4]) of over 70%.

In the case of `COc1ccc(Cn2cc(/C=C3/C(=O)C4CCN3CC4)c3cc(Br)ccc32)cc1`, the Survival (HT-29 [3]) is reported as 0.86 and the viability at 150 µM (HT-29 [4]) is reported as over 70%.

In the case of `Cc1ccc(Cn2cc(/C=C3/C(=O)C4CCN3CC4)c3ccccc32)cc1`, the Survival (HT-29 [3]) is reported as 1 and the viability at 150 µM (HT-29 [4]) is reported as over 70%.

Compound `Cc1ccc2c(c1)c(/C=C1/C(=O)C3CCN1CC3)cn2Cc1ccccc1` has a Survival (HT-29 [3]) of 0.98 and a viability at 150 µM (HT-29 [4]) of over 70%.

For `Cc1ccc(Cn2cc(/C=C3/C(O)C4CCN3CC4)c3cc(C)ccc32)cc1` (configuration not stated), the Survival (HT-29 [1]) was 0.59 and the viability at 150 µM (HT-29 [4]) was under 70%.

`OC1/C(=C/c2cn(Cc3ccc(Cl)cc3)c3ccc(Br)cc23)N2CCC1CC2` (configuration not stated) showed a Survival (HT-29 [3]) of 0.9 and a viability at 150 µM (HT-29 [4]) of over 70%.

For `O=C1/C(=C/c2cn(Cc3ccccc3)c3ccccc23)N2CCC1CC2`, the Survival (HT-29 [3]) was 0.5.

In the case of `O=C1/C(=C/c2cn(Cc3ccc(Cl)cc3)c3ccc(Br)cc23)N2CCC1CC2`, the Survival (HT-29 [3]) is reported as 1 and the viability at 150 µM (HT-29 [4]) is reported as over 70%.

In the case of `OC1/C(=C/c2cn(Cc3ccc(Cl)cc3)c3ccccc23)N2CCC1CC2` (configuration not stated), the Survival (HT-29 [1]) is reported as 0.07 and the viability at 150 µM (HT-29 [4]) is reported as under 70%.

`O=C1/C(=C/c2cn(Cc3ccc(F)cc3)c3ccccc23)N2CCC1CC2` gave a Survival (HT-29 [3]) of 0.71 and a viability at 150 µM (HT-29 [4]) of over 70%.

Compound `COc1ccc(Cn2cc(/C=C3/C(O)C4CCN3CC4)c3cc(Br)ccc32)cc1` (configuration not stated) has a Survival (HT-29 [3]) of 0.61 and a viability at 150 µM (HT-29 [4]) of over 70%.

For `O=C1/C(=C/c2cn(Cc3ccc(F)cc3)c3ccc(Br)cc23)N2CCC1CC2`, the Survival (HT-29 [3]) was 0.81 and the viability at 150 µM (HT-29 [4]) was over 70%.

`O=C1/C(=C/c2cn(Cc3ccccc3Br)c3ccc(Br)cc23)N2CCC1CC2` gave a Survival (HT-29 [3]) of 0.96 and a viability at 150 µM (HT-29 [4]) of over 70%.

For `OC1/C(=C/c2cn(Cc3ccc(F)cc3)c3ccccc23)N2CCC1CC2` (configuration not stated), the Survival (HT-29 [1]) was 0.7 and the viability at 150 µM (HT-29 [4]) was under 70%.

Compound `COc1ccc2c(c1)c(/C=C1/C(=O)C3CCN1CC3)cn2Cc1ccccc1` has a Survival (HT-29 [3]) of 0.75 and a viability at 150 µM (HT-29 [4]) of over 70%.

With `OC1/C(=C/c2cn(Cc3ccc(F)cc3)c3ccc(Br)cc23)N2CCC1CC2` (configuration not stated) the Survival (HT-29 [3]) was 0.52 and the viability at 150 µM (HT-29 [4]) was over 70%.

Compound `Cc1ccc(Cn2cc(/C=C3/C(=O)C4CCN3CC4)c3cc(C)ccc32)cc1` has a Survival (HT-29 [3]) of 1 and a viability at 150 µM (HT-29 [4]) of over 70%.

For `OC1/C(=C/c2cn(Cc3ccccc3)c3ccc(Br)cc23)N2CCC1CC2` (configuration not stated), the Survival (HT-29 [3]) was 0.59 and the viability at 150 µM (HT-29 [4]) was over 70%.

`Cc1ccc(Cn2cc(/C=C3/C(O)C4CCN3CC4)c3ccccc32)cc1` (configuration not stated) showed a Survival (HT-29 [1]) of 0.59 and a viability at 150 µM (HT-29 [4]) of under 70%.
